ChEMBL document CHEMBL1124035, “1-Amino-substituted 4-methyl-5H-pyrido[4,3-b]indoles (gamma-carbolines) as tricyclic analogues of ellipticines: a new class of antineoplastic agents” (1988)

Columns and labels:
Mus musculus [1] = assay: Weight change in g when a dose of 100 mg/kg (iv) to P388 leukemia model; assay type: functional
Procedure, shortened: (§1)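 Mice (10 per group) were inoculated ip at D0 with 10^6 P388 leukemia cells and given a single iv dose at D1. Read-outs were weight change (g), median survival day, T/C % versus controls and survivors at D30.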

Mus musculus [2] = assay: Median survival day of P388 leukemia infected mice, when a dose of 10 mg/kg administered intraperitoneally; assay type: functional; settings: route intraperitoneal
Procedure, shortened: (§2)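 P388 leukaemia in CDF1 hybrid mice, 10 per group. At D0, 10^6 viable cells were inoculated ip, followed by a single ip dose of drug in distilled water on D1. Weight change, median survival day, T/C (treated/control median survival × 100) and survivors at D30 were recorded. Controls were 20 mice.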

Mus musculus [3] = assay: Median survival day of P388 leukemia infected mice, when a dose of 5 mg/kg administered intraperitoneally; assay type: functional; settings: route intraperitoneal; procedure, shortened: as §2
Mus musculus [4] = assay: Antitumor activity against L1210 cells at a dose of 20 mg/kg administered intravenously to mice; assay type: functional; settings: route intravenous
Procedure, shortened: (§3)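 P388 (10^6 cells) or L1210 (10^5 cells) leukemia was inoculated ip in mice at D0, followed by a single iv drug treatment on D1. Weight change was recorded. T/C % = median survival day of treated / controls × 100; survivors noted at D30; 10-15 mice per group.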

Mus musculus [5] = assay: Survivors at day 30 when a dose of 10 mg/kg administered to P388 leukemia infected when tested in 10 mice; assay type: functional; procedure, shortened: as §2
Mus musculus [6] = assay: Survivors at day 30 when a dose of 20 mg/kg administered to P388 leukemia model when tested in 10 mice; assay type: functional; procedure, shortened: as §2
Mus musculus [7] = assay: Survivors at day 60 when a dose of 2.5 mg/kg to B16 melanoma infected when tested in 10 mice; assay type: functional
Mus musculus [8] = assay: Survivors at day 60 when a dose of 5 mg/kg to B16 melanoma infected when tested in 10 mice; assay type: functional
Mus musculus [9] = assay: Survivors at day 60 when a dose of 10 mg/kg to B16 melanoma infected when tested in 10 mice; assay type: functional
Mus musculus [10] = assay: Weight change in g when a dose of 100 mg/kg intravenous administration to P388 leukemia mice model; assay type: functional; procedure, shortened: as §1
Mus musculus [11] = assay: Median survival day of B16 melanoma infected mice when a dose of 10 mg/kg administered intraperitoneally; assay type: functional; settings: route intraperitoneal
Procedure, shortened: (§4)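 B16 melanoma in hybrid BD F1 mice. At D0 each mouse was inoculated ip with 0.5 mL of homogenate made from 1 g of tumour in 10 mL of physiological serum. Compounds were given ip daily at the stated doses for 9 days (D1-9), with cis-platinum 0.5 mg/kg under the same schedule as positive control.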

Mus musculus [12] = assay: Median survival day of B16 melanoma infected micee when a dose of 5 mg/kg administered intraperitoneally; assay type: functional; settings: route intraperitoneal; procedure, shortened: as §4
Mus musculus [13] = assay: […] in C38 adenocarcinoma cell line when a dose of 75 mg/kg administered intravenously to mice; assay type: functional, MC-38; settings: route intravenous
Procedure, shortened: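 C38 colon adenocarcinoma in hybrid BD F1 mice, 10 per test. A standard 3-mm³ tumour fragment was implanted sc. Drugs were given iv at the stated doses on D1 or on D2 + D9, following the Geran et al. NCI protocol.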

Mus musculus [14] = assay: Median tumoral volume of C38 adenocarcinoma model when a dose of 100 mg/kg administered intravenously on D1 to mice; assay type: functional; settings: route intravenous
Procedure, shortened: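 Geran protocol in hybrid BDF1 mice, 10 per test, implanted sc with a standard 3-mm³ fragment of C38 colon adenocarcinoma. Drug was given iv at the stated doses on D1, or on D2 + D9, and tumor growth was followed.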

Mus musculus [15] = assay: Median survival day in P388 leukemia model when a dose of 50 mg/kg administered intravenously to mice; assay type: functional; settings: route intravenous
Procedure, shortened: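 P388 leukaemia in CDF1 hybrid mice, 10 per group. At D0, 10^6 viable cells were inoculated ip, followed by a single iv dose on D1. Weight change, median survival day, T/C (treated/control median survival × 100) and survivors at D30 were recorded.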

Mus musculus [16] = assay: Antitumor activity against L1210 cells at a dose of 40 mg/kg administered intravenously to mice; assay type: functional; settings: route intravenous; procedure, shortened: as §3
Mus musculus [17] = assay: Weight change in g when a dose of 2.5 mg/kg administered intraperitoneally B16 melanoma infected mice; assay type: functional; settings: route intraperitoneal
Procedure, shortened: (§5)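 Hybrid BDF1 mice were inoculated ip at D0 with 0.5 mL of B16 melanoma homogenate (1 g tumor in 10 mL physiological serum). Drug was given ip daily on days 1-9, with cis-platinum 0.5 mg/kg as positive control on the same schedule.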

Mus musculus [18] = assay: Antitumor activity against P388 leukemia in mice at a dose of 20 mg/kg administered intraperitoneally; assay type: functional, organism-based; set-up: dose 20 mg/kg
Procedure, shortened: (§6)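 CDF1 hybrid male or female mice, 10 per group, were inoculated ip with 10^6 viable P388 cells on day 0. Drugs in distilled water were given ip (0.1 mL/10 g body weight) daily D1-5. Vehicle, 5-fluorouracil and BD 84 were given the same way. T/C = median survival day of treated / controls × 100; T/C > 128% was significant; cures counted at D60.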

Mus musculus [19] = assay: Survivors at day 30 when a dose of 5 mg/kg to P388 leukemia model; 0/10; assay type: functional
Mus musculus [20] = assay: Survivors at day 60 when a dose of 1.25 mg/kg to B16 melanoma infected mice; 0/10
Mus musculus [21] = assay: Antitumor activity against C38 adenocarcinoma cells at a dose of 100 mg/kg administered intravenously on D1 to mice; tumor volume at D38 (T/C); settings: route intravenous
Mus musculus [22] = assay: Median survival day in P388 leukemia model when a dose of 80 mg/kg administered intraperitoneally; assay type: functional; settings: route intraperitoneal; procedure, shortened: as §2
Mus musculus [23] = assay: Antitumor activity against P388 cells at a dose of 40 mg/kg administered intraperitoneally P388 Leukemia model; assay type: functional; settings: route intraperitoneal
Procedure, shortened: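 Mice were inoculated ip with 10^6 P388 leukemia cells at D0, then given a single ip drug dose on D1. Weight change was recorded. T/C % = median survival day of treated / controls × 100; survivors counted at D30; 10 mice per dose group, 20 controls.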

Mus musculus [24] = assay: Antitumor activity against B16 melanoma cells at a dose of 20 mg/kg administered intraperitoneally to mice; assay type: functional; settings: route intraperitoneal
Procedure, shortened: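 Hybrid BD F1 mice were inoculated ip at D0 with 0.5 mL of B16 melanoma homogenate (1 g tumor in 10 mL physiological serum). Drugs were given ip daily D1-9. Cisplatin 0.5 mg/kg was the positive control under the same schedule.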

Mus musculus [25] = assay: Weight change in g when a dose of 2.5 mg/kg administered intraperitoneally in B-16 melanoma infected mice; assay type: functional; settings: route intraperitoneal; procedure, shortened: as §5
Mus musculus [26] = assay: Weight change in g when a dose of 30 mg/kg administered intraperitoneally to mice; assay type: functional; settings: route intraperitoneal
Mus musculus [27] = assay: Antitumor activity against P388 leukemia in mice at a dose of 15 mg/kg administered intraperitoneally for 5 days; assay type: functional; settings: route intraperitoneal; procedure, shortened: as §6
Mus musculus [28] = assay: Survivors at day 60 when a dose of 20 mg/kg to B16 melanoma infected mice; 5/10; assay type: functional
Mus musculus [29] = assay: Survivors at day 60 when a dose of 5 mg/kg to B16 melanoma infected mice; 0/10; assay type: functional
Mus musculus [30] = assay: Weight change in g when a dose of 10 mg/kg administered intraperitoneally in B-16 melanoma infected mice; assay type: functional; settings: route intraperitoneal; procedure, shortened: as §5

## Cc1cnc(NCCCN(C)C)c2c3cc(O)ccc3n(C)c12
Mus musculus [1]
  Weight change: -0.25 g
Mus musculus [2]
  Median survival day: 19
Mus musculus [3]
  Median survival day: 19.75
Mus musculus [4]
  T/C: 157%
Mus musculus [5]
  Survivors: 1
Mus musculus [6]
  Survivors: 1
Mus musculus [7]
  Survivors: 0
Mus musculus [8]
  Survivors: 1
Mus musculus [9]
  Survivors: 0

## CCN(CC)CCCNc1ncc(C)c2c1c1cc(O)ccc1n2C
Mus musculus [10]
  Weight change: -1.6 g
Mus musculus [11]
  Median survival day: 19.3
Mus musculus [12]
  Median survival day: 41.25
Mus musculus [13]
  Median tumoral volume: 0.97 cm*3
Mus musculus [14]
  Median tumoral volume: 3.24 cm*3
Mus musculus [15]
  Median survival day: 19
Mus musculus [16]
  T/C: 149%
Mus musculus [17]
  Weight change: 0.6 g
Mus musculus [18]
  T/C: Toxic
Mus musculus [19]
  Survivors: 0
Mus musculus [20]
  Survivors: 0
Mus musculus [21]
  Tumor volume: 36%

## CCN(CC)CCCNc1[nH]cc(C)c2nc3ccc(O)cc3c1-2
Mus musculus [22]
  Median survival day: 2.3
Mus musculus [23]
  T/C: 136%
Mus musculus [24]
  T/C: 211%
Mus musculus [25]
  Weight change: 3.6 g
Mus musculus [26]
  Weight change: -1 g
Mus musculus [27]
  T/C: 208%
Mus musculus [28]
  Survivors: 5
Mus musculus [29]
  Survivors: 0
Mus musculus [30]
  Weight change: 1.6 g
